Active and inactive are the calls of the source. The calls are words filed in the database; no cut-off is given here.
How the values were obtained:
[1] = biological target: Speckle-type POZ protein (Homo sapiens) (UniProt O43791); assay: Binding affinity to recombinant N-terminal GST/His-tagged MATH binding domain SPOP (unknown origin) expressed in Escherichia coli BL21 (DE3) assessed as change in melting temperature at 10 fold compound incubated for 15 mins by nano differential scanning fluorimetry (reference value: -1.7 degreeC)
A498 = assay: Antiproliferative activity against human A498 cells assessed as reduction in cell viability at 30 uM incubated for 72 hrs by MTT assay relative to control; assay type: functional; conditions: A498, 72 h
Procedure, shortened: (§1)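 MTT read-out. Cells seeded at 1,000-2,200/well, grown 12 hr at 37 °C, then compound added for 72 hr. MTT for 4 hr, formazan dissolved in DMSO, absorbance at 490 nm. Untreated-cell OD taken as 100% proliferation; inhibition reported at 30 μM.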

OS-RC-2 [2] = assay: Antiproliferative activity against human OS-RC2 cells assessed as reduction in cell viability at 30 uM incubated for 72 hrs by MTT assay relative to control; assay type: functional; conditions: OS-RC-2, 72 h; procedure, shortened: as §1
OS-RC-2 [3] = assay: Antiproliferative activity against human OS-RC2 cells assessed as reduction in cell viability incubated for 72 hrs by MTT assay; assay type: functional, cell-based; conditions: OS-RC-2, 72 h
Procedure, shortened: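 MTT read-out. Cells seeded at 1,000-2,200/well, grown 12 hr at 37 °C before compound, then exposed 72 hr. MTT for 4 hr, formazan dissolved in DMSO, A490 read. Untreated cells = 100% proliferation. IC50 quantitated; mean ± SD, n = 3.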

[4] = Solubility of compound in cell culture medium in presence of 0.2 % DMSO; assay type: physicochemical
Procedure, shortened: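 Solubility determined in cell culture medium containing 0.2% DMSO.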

[5] = Selectivity index, ratio of IC50 for human Hs766T to IC50 for human A498 cells
[6] = Selectivity index, ratio of IC50 for human U251 to IC50 for human A498 cells
[7] = Selectivity index, ratio of IC50 for human A549 to IC50 for human A498 cells
[8] = biological target: Speckle-type POZ protein (Homo sapiens) (UniProt O43791); assay: Binding affinity to recombinant N-terminal GST/His-tagged MATH binding domain SPOP (unknown origin) expressed in Escherichia coli BL21 (DE3) assessed as change in melting temperature at 20 fold compound incubated for 15 mins by nano differential scanning fluorimetry (reference value: -3.8 degreeC)
[9] = biological target: Speckle-type POZ protein (Homo sapiens) (UniProt O43791); assay: Binding affinity to recombinant N-terminal GST/His-tagged SPOP (unknown origin) (23 to 337 residues) expressed in Escherichia coli BL21 (DE3) assessed as change in melting temperature at 1 fold compound incubated for 15 mins by nano differential scanning fluorimetry (reference value: -1.9 degreeC)
[10] = biological target: Speckle-type POZ protein/PTEN (Homo sapiens) (UniProt P60484+O43791); assay: Inhibition of SPOP/PTEN interaction in human OS-RC2 cells assessed as increase in SPOP level at 1 to 50 uM incubated for 20 mins by DARTS based Western blot analysis; assay type: cell-based
Procedure, shortened: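 DARTS. Lysates of 1×10⁶ cells in TNC buffer, 120 μg per tube, incubated with compound at 0, 1, 5, 10 or 50 μM for 20 min at rt. Pronase digestion 10 min at rt (1:1000 for A498, 1:2000 for OS-RC-2), stopped with protease inhibitors, then SPOP western blot. Triplicate experiments.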

[11] = biological target: Speckle-type POZ protein (Homo sapiens) (UniProt O43791); assay: Inhibition of SPOP signalling in human A498 cells assessed as accumulation of PTEN incubated for 12 hrs by Western blot analysis; assay type: cell-based
Procedure, shortened: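 Cells treated with SPOP inhibitor at different concentrations for 12 hr, lysed in RIPA, protein by BCA. Samples run on 12% SDS-PAGE, blotted to nitrocellulose, primary antibody overnight at 4 °C, HRP secondary, ECL detection. GAPDH loading control. Triplicate experiments.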

[12] = biological target: Speckle-type POZ protein (Homo sapiens) (UniProt O43791); assay: Inhibition of SPOP signalling in human A498 cells assessed as accumulation of DUSP7 incubated for 12 hrs by Western blot analysis; assay type: cell-based
Procedure, shortened: (§2)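 Cells exposed 12 hr to inhibitor at graded concentrations, RIPA lysates normalized by BCA. 12% SDS-PAGE, nitrocellulose transfer, milk block, primary antibody at 4 °C overnight, HRP secondary, ECL. GAPDH loading control.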

[13] = biological target: Speckle-type POZ protein (Homo sapiens) (UniProt O43791); assay: Inhibition of SPOP signalling in human A498 cells assessed as reduction in ERK phosphorylation at 0.5 to 10 uM incubated for 12 hrs by Western blot analysis; assay type: cell-based; procedure, shortened: as §2
[14] = biological target: Speckle-type POZ protein (Homo sapiens) (UniProt O43791); assay: Inhibition of SPOP signalling in human OS-RC2 cells assessed as effect on total AKT level at 0.5 to 15 uM incubated for 12 hrs by Western blot analysis; assay type: cell-based; procedure, shortened: as §2
[15] = biological target: Speckle-type POZ protein (Homo sapiens) (UniProt O43791); assay: Inhibition of SPOP signalling in human OS-RC2 cells assessed as effect of PTEN mRNA expression at 1 to 10 uM incubated for 12 hrs by qRT-PCR analysis; assay type: cell-based

Speckle-type POZ protein (Homo sapiens), sequence (O43791 whole entry, the tested form may be a part): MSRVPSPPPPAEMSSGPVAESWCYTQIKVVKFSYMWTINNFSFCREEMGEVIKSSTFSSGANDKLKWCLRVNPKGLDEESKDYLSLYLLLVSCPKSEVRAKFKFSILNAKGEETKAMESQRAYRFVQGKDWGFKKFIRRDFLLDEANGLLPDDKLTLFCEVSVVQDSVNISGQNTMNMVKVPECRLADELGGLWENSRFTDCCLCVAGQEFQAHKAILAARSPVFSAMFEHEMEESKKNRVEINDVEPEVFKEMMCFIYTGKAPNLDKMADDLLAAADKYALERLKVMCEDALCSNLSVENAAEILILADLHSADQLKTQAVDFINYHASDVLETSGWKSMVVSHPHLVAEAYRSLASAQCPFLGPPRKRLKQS
Speckle-type POZ protein/PTEN (Homo sapiens), sequence (O43791 whole entry, looked up): as the sequence (O43791 whole entry, the tested form may be a part) above
Speckle-type POZ protein/PTEN (Homo sapiens), sequence (P60484 whole entry, looked up): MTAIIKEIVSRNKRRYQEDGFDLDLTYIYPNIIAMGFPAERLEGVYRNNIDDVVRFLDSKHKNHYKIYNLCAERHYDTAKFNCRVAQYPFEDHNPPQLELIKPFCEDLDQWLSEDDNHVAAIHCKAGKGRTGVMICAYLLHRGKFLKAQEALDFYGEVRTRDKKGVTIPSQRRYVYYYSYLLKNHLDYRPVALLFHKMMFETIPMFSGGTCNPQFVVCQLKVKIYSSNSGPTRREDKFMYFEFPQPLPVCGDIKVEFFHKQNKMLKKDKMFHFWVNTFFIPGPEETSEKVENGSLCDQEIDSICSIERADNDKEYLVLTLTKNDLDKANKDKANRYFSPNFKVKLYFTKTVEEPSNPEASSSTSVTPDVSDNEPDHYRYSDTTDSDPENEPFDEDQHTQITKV

Cc1cccn2c(=O)c3cc(C(=O)NCCN4CCN(C)CC4)c(=N)n(CCc4cccs4)c3nc12
ΔTm [1]: 3.1 °C
inhibition at 30 µM (A498): 85%
inhibition at 30 µM (OS-RC-2 [2]): 90%
IC50 (OS-RC-2 [3]): 3.5 µM
solubility [4]: > 90 µM
Ratio IC50 [5]: >5
Ratio IC50 [6]: >5
Ratio IC50 [7]: >5
ΔTm [8]: 3.5 °C
ΔTm [9]: 2.1 °C
inhibition [10]: Active
inhibition [11]: Dose-dependent effect
inhibition [12]: Dose-dependent effect
inhibition [13]: Active
inhibition [14]: inactive
inhibition [15]: inactive
